Ecoli WT expand: growth inhibitors of wild-type E. coli, primary screen, strain BW25113, expanded library, OD600; OD600 absorbance; growth inhibition, % at 100 µM; 98,000 compounds, 0.15% hits; AID 710, 2007;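 active = growth inhibition above about 50% at one test dose, limit read from the data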;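 also: growth measured after 20 h incubation at 37 °C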
PostGolgi yeast: phenotypic screen on post-Golgi transport, primary screen. post-Golgi transport phenotypic cell assay. inhibition, % at 10 µM. 98,000 compounds, 0.9% hits;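 also: yeast cells grown in 1536-well plates; yeast grown about 18 h at 30C before absorbance read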
Ecoli tolC: growth inhibitors of E. coli tolC mutant, primary screen, strain BW25113 ΔtolC::kan, 384-well; AID 573, 2007; 65,000 compounds, 2.2% hits; growth inhibition, % at 10 µM (by protocol); OD615;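 active = growth inhibition at or above a cutoff equal to the mean over every tested compound plus 3 SD, cut at about 60% in these data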;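 also: growth measured after 20 h incubation at 37 °C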
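test system = E. coli BW25113 ΔtolC::kan bacteria | medium = LB with kanamycin 50 µg/mL | signal = OD at 615 nm | schedule = 37 °C, 20 h exposure | evaluation = % inhibition of E. coli growth | compound dosing = one dose of 10 µM final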
PostGolgi ctrl: growth inhibition of yeast control strain, primary screen, counter-screen for post-Golgi transport modulator project | efflux-deficient yeast background strain, growth absorbance A615, 16 h | inhibition, % at 10 µM | 98,000 compounds, 5% hits | AID 738, 2007
HePTP inh: inhibitors of human HePTP phosphatase, primary screen, biochemical, absorbance, leukemia target | Tyrosine-protein phosphatase non-receptor type 7 (Homo sapiens), P35236 | recombinant HePTP phosphatase activity, OD absorbance | inhibition, % at 20 µM | 110,000 compounds, 0.64% hits | AID 521, 2006; in the data active = inhibition above about 50%;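 also: plate controls were vehicle for no effect and reference inhibitor for full effect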
PLAP activator: PLAP enzyme activators, biochemical, luminescence, HTS | purified PLAP enzyme, luminescent substrate read-out; active compounds read high | activation fold at 20 µM | 96,000 compounds, 1.2% hits | AID 696, 2007; in the data active = activation fold above about 2
Target sequence (P05187 whole entry, looked up): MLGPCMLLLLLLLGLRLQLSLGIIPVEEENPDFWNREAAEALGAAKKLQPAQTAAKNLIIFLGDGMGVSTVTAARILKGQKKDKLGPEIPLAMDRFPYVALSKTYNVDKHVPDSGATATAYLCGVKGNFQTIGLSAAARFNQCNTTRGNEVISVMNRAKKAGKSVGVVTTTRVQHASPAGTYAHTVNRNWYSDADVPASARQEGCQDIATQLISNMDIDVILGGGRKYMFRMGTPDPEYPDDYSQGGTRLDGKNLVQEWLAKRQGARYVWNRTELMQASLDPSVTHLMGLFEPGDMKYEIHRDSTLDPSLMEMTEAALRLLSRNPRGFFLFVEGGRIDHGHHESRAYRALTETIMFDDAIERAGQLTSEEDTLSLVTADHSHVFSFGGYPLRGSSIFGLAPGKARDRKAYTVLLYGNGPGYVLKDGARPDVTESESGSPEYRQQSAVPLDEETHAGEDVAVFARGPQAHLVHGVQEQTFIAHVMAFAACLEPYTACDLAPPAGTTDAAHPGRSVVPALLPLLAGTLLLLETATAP
An asterisk follows results filed as active; x = not tested or not shown. Only some compounds are listed: those with a hit (about 5.5% of all), similar ones and a draw of the others. Rule as the data show it, unless noted: active = inhibition above about 30%; inactive = the rest.

SMILES	Ecoli WT expand	PostGolgi yeast	Ecoli tolC	PostGolgi ctrl	HePTP inh	PLAP activator
N#Cc1nc(-c2ccc(OCc3ccccc3Cl)cc2)oc1NCCCn1ccnc1	11.0	-3.8	99.7*	24.0	2.8	0.9
CC(=O)Nc1ccc(S(=O)(=O)Nc2ccc(Oc3ccccc3)cc2)cc1	x	x	x	x	6.7	x
CC(C)c1cccc(C(C)C)c1NC(=O)CN1C(=O)c2ccccc2C1=O	x	x	x	x	0.4	x
CCC(C)n1c(SCC(=O)Nc2cc(C)on2)nc2ccccc2c1=O (stereo not given)	7.0	-6.3	x	2.4	x	1
CCCC(=O)Nc1cc(=O)n(C)c(=O)n1C	1.0	16.1	-12.8	13.6	6.6	0.9
Cc1cc(OCc2nn[nH]n2)c2c(C)c(Cc3ccccc3)c(=O)oc2c1	1.0	-3.3	37.2	32.0*	-5.6	1.4
COC(=O)C1CCN(C(=O)COC(=O)c2n[nH]c3ccccc23)CC1	-1.0	0.5	-13.3	11.7	9.0	x
Cc1ccc(NN2C(=O)C=C(c3ccc(Cl)cc3)C2=O)cc1	3.0	106.4*	x	99.4*	x	0.7
O=C1NC(=S)S/C1=C/c1ccc(O)c(Br)c1	x	x	x	x	103.6*	x
Cc1ccccc1C1C(C#N)=C2NC(=O)c3c(sc4c3CCCCC4)N2C2=C1C(=O)CC(C)(C)C2 (stereo not given)	-15.0	11.4	x	40.9*	x	1.1
Cc1ccc(S(=O)(=O)C(CC(=O)c2ccccc2)c2ccco2)cc1 (stereo not given)	x	x	x	x	-9.0	x
CC(=O)C1C(=O)c2ccccc2C1=Nc1ccc2cccnc2c1 (stereo not given)	x	x	x	x	-3.0	x
COC(=O)c1cc(-c2ccc(/C=N/n3cnnc3)o2)ccc1Cl	x	x	x	x	-6.3	x
CCOc1ccc(N2C(=O)NC(=O)/C(=C\c3ccc(Br)o3)C2=O)cc1	x	x	x	x	93.2*	x
CCC(=O)N(Cc1cc2c(C)cc(C)cc2[nH]c1=O)C1CCCCC1	7.0	9.4	x	47.1*	6.2	1.5
C=CCN1C(=O)/C(=C\c2ccc(SC)cc2)C(=O)NC1=S	x	x	x	x	-12.3	x
O=C1OC(c2ccc(Cl)cc2)=C/C1=C\c1ccco1	x	x	x	x	50.8*	x
O=C1NC(=S)SC1=C1CCCCC1	x	x	x	x	7.1	x
COc1cc(SC)ccc1C(=O)Nc1ccc(S(=O)(=O)N2CCCC2)cc1	-9.0	7.5	-10.6	1.1	5.9	0.9
CO/N=C/NC(=O)NOCc1c(Cl)cccc1Cl	4.0	0.5	x	31.5*	x	1
CCn1c(CSc2nc(C)cc(C)n2)nnc1SCC(=O)Nc1cccc2ccccc12	6.0	4.2	x	9.2	x	1.1
c1ccc(-c2nc(N3CCCCCC3)c3ccccc3n2)nc1	26.0	2.6	100.0*	11.4	9.4	1.4
CCc1nc(SCC(=O)c2cc(C)ccc2C)n[nH]1	-1.0	9.3	7.8	-0.5	-10.1	2.3*
O=C(Nc1ccccc1C(=O)Nc1ccccc1)c1ccc(C(=O)Nc2ccccc2C(=O)Nc2ccccc2)cc1	x	x	x	x	-0.3	x
COC(=O)CC/C(C)=N\Nc1ccc([N+](=O)[O-])cc1[N+](=O)[O-]	-13.0	-3.3	x	13.8	x	1
SMILES	Ecoli WT expand	PostGolgi yeast	Ecoli tolC	PostGolgi ctrl	HePTP inh	PLAP activator
CCCN(CCC)c1nc(N)nc(-c2cc(Cl)ccc2OC)n1	-12.0	9.0	x	56.2*	x	1.2
CCn1c(N)nc2ccccc21	0.0	4.6	-4.2	-8.6	1.4	0.9
O=C1C=C(NCc2ccco2)CCC1	1.0	8.3	-13.9	16.5	9.4	0.9
O=C(Nc1cccc(Cl)c1)N1CCN(Cc2ccc3c(c2)OCO3)CC1	x	x	x	x	-0.6	x
O=C(CN1CCCC1)Nc1ccc(Oc2ccc(NC(=O)CN3CCCC3)cc2)cc1	3.0	2.5	-14.4	0.1	10.3	1.5
CCOC(=O)N1CCN(C(=O)CSCC(=O)Nc2nc(-c3ccc(-c4ccccc4)cc3)cs2)CC1	-18.0	5.8	x	27.4	x	1.5
CCCC/C(C)=N\NC(=O)C(=O)NC(C)C	x	x	x	x	3.6	x
COc1ccc(Br)cc1C(=O)Nc1ccc(-c2nc3ccccc3s2)c(O)c1	x	x	x	x	8.1	x
O=S(=O)(NCC(c1cccnc1)N1CCOCC1)c1cccs1 (stereo not given)	x	x	-12.3	x	x	x
CSc1nnc2n(-c3ccc(C)cc3)c(=O)c3c4c(sc3n12)CCCC4	x	x	x	x	8.4	x
Cc1ccccc1OCc1nc(-c2ccccn2)no1	x	x	x	x	-0.5	x
Cc1ccc(C2C(C#N)=C(N)Oc3c2ccc2cccnc32)cc1 (stereo not given)	x	x	x	x	3.1	x
O=C(CN1CCOCC1)Nc1ccc(Oc2ccccc2)cc1	5.0	1.6	14.3	7.5	2.5	1.4
CC(O)CNc1nc2ccccc2n1-c1ncnc2sc3c(c12)CCC3 (stereo not given)	15.0	-2.7	16.2	11.7	6.2	2.7*
COC(=O)CN1C(=O)/C(=C/c2ccc(OCc3ccccc3Cl)c(OC)c2)SC1=S	x	x	x	x	8.3	x
Cc1ccccc1NCN1C(=O)C2C3C=CC(C3)C2C1=O (stereo not given)	-2.0	-4.3	6.3	32.5*	-8.6	1
CCC(=O)N(Cc1cc2c(C)ccc(C)c2[nH]c1=O)C1CCCCC1	12.0	-7.7	23.4	30.8*	-12.3	1.3
CCCNC(=O)CC1Sc2ccccc2NC1=O (stereo not given)	8.0	-5.8	-7.2	39.2*	5.2	0.9
CN1CCN(C2=C(Cl)C(=O)N(c3ccc(Cl)cc3)C2=O)CC1	-3.0	1.1	-4.6	31.3*	-3.7	1.7
C=C(C)COc1ccc(-c2[nH]ncc2Oc2ccccc2OCC)c(O)c1	9.0	49.0*	100.0*	19.3	4.0	1.8
Cc1ccc2nc(C(O)C(O)c3nc4ccc(C)cc4[nH]3)[nH]c2c1 (stereo not given)	-1.0	4.6	-16.3	2.3	5.5	2.1*
O=C(NC(=S)Nc1cc([N+](=O)[O-])cc(Cl)c1O)c1cccnc1	x	x	x	x	102.6*	x
CCn1c(CC(C)C)n[nH]c1=S	2.0	1.4	-18.5	-3.0	-0.9	0.9
Cc1ccc2nc3c(cc2c1)CN(Cc1ccco1)C(=NCC1CCCO1)S3 (stereo not given)	-3.0	-1.4	17.5	42.6*	11.0	1.2
COc1nc2ccc(C)cc2cc1-c1noc(-c2ccccc2)n1	-11.0	8.1	x	31.5*	x	0.9
CCOc1ccc(NC(=O)CCC(=O)NCCO)cc1	x	x	x	x	4.1	x
COc1ccccc1CN(Cc1nc2ccccc2c(=O)[nH]1)C(=O)Nc1ccc(C)cc1	2.0	3.6	x	31.2*	x	1.1
CCOC(=O)c1nn(-c2ccccc2)c(C#N)c1NC(=O)c1nn(CC)cc1Br	-10.0	18.7	10.8	44.3*	8.9	1

Screening data (PubChem BioAssay)
